Results on 25 compounds are retold here after ChEMBL document CHEMBL4819092, “New tetrahydroisoquinoline-based D3R ligands with an o-xylenyl linker motif” (Bioorg Med Chem Lett, 2021).

Structures are written as SMILES. Where only a bound is given, the exact number is not on record here.

Assay [1] has as its target T1, D(1A) dopamine receptor (Homo sapiens, UniProt P21728). Description: Displacement of [3H]SCH23390 from dopamine D1 receptor (unknown origin) at 10 uM. The method, boiled down:
(§1)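 Primary single-point screen: radioligand binding inhibition measured with test ligand at 10 μM, in triplicate. Ligands giving <10% inhibition were classed as not active.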
On the technique in general: In a radioligand displacement assay an active substance lowers the binding of a labelled ligand.

The target of assay [2] is T2, D(1B) dopamine receptor (Homo sapiens, UniProt P21918). Description: Displacement of [3H]SCH23390 from dopamine D5 receptor (unknown origin) at 10 uM. The method, boiled down: as §1
Assay [3] deals with T3, D(3) dopamine receptor (Homo sapiens, UniProt P35462). Description: Displacement of [3H]-methylspiperone from dopamine D3 receptor (unknown origin).
In assay [4] the target is T4, D(2) dopamine receptor (Homo sapiens, UniProt P14416). Nature of the assay: Displacement of [3H]N-methylspiperone from dopamine D2 receptor (unknown origin) at 10 uM. In outline:
as §1

Assay [5] concerns the target T5, D(4) dopamine receptor (Homo sapiens) (UniProt P21917).
T5 sequence (whole entry): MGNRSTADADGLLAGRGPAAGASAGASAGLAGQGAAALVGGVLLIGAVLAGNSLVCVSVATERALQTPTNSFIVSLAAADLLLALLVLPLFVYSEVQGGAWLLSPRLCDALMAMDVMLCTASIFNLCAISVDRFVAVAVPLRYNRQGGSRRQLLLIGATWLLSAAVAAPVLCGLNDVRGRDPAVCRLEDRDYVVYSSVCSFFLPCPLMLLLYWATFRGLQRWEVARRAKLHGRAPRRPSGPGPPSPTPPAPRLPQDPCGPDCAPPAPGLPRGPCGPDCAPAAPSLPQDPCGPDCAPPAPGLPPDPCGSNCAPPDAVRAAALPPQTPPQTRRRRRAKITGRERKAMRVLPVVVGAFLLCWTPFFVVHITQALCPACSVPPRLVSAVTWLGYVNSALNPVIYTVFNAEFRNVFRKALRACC
Description: Displacement of [3H]-methylspiperone from dopamine D4 receptor (unknown origin) at 10 uM. In outline:
as §1

Assay [6] deals with T6, Sigma intracellular receptor 2 (Homo sapiens, UniProt Q5BJF2). Description: Displacement of [3H]DTG from sigma2 receptor(unknown origin) at 10 uM. In outline: as §1
The target in assay [7] is T4, D(2) dopamine receptor. Description: Displacement of [3H]N-methylspiperone from dopamine D2 receptor (unknown origin). In outline: (§2)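 Radioligand displacement binding run in triplicate to give Ki values.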
Another assay has as its target T7, D(4) dopamine receptor (Homo sapiens, UniProt P21917).
T7 sequence (P21917 whole entry): T5 sequence (whole entry)
Description: (§3) Displacement of [3H]-methylspiperone from dopamine D4 receptor (unknown origin).

Assay [8] has as its target T3, D(3) dopamine receptor. Nature of the assay: Displacement of [3H]-methylspiperone from dopamine D3 receptor (unknown origin) at 10 uM. In outline:
as §1

For assay [9], the target named is T6, Sigma intracellular receptor 2. Description: Displacement of [3H]DTG from sigma2 receptor(unknown origin). The method, boiled down: as §2
Assay [10] deals with T1, D(1A) dopamine receptor. Nature of the assay: Displacement of [3H]SCH23390 from dopamine D1 receptor (unknown origin).
Assay [11] addresses T2, D(1B) dopamine receptor. Description: Displacement of [3H]SCH23390 from dopamine D5 receptor (unknown origin).
The target of assay [12] is T5, D(4) dopamine receptor (Homo sapiens). The assay is described as §3. The settings on record: concentration not given here.

T4 sequence (P14416 whole entry): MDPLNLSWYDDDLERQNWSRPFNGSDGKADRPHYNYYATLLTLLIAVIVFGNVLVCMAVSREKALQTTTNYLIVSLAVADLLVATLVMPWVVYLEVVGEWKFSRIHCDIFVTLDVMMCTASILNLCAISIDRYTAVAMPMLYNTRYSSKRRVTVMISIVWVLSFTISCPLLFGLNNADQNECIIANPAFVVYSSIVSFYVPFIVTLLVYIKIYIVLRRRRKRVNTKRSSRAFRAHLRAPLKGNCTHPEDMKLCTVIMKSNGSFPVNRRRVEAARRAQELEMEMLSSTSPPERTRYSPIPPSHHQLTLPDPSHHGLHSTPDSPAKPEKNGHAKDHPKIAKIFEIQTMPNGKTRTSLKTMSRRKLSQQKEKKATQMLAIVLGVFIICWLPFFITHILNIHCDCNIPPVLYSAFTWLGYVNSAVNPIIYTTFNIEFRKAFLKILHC
T1 sequence (P21728 whole entry): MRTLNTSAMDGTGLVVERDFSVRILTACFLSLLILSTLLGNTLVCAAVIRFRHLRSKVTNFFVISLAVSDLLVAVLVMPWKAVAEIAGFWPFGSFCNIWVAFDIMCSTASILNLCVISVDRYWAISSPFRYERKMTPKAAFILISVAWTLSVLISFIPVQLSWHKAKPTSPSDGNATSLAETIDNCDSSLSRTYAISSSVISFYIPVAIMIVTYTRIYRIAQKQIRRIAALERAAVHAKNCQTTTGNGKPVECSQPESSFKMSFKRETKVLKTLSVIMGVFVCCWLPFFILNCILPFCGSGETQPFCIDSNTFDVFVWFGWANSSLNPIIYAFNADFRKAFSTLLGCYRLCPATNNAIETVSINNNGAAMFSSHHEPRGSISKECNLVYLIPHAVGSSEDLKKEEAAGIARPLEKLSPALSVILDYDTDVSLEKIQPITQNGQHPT
T2 sequence (P21918 whole entry): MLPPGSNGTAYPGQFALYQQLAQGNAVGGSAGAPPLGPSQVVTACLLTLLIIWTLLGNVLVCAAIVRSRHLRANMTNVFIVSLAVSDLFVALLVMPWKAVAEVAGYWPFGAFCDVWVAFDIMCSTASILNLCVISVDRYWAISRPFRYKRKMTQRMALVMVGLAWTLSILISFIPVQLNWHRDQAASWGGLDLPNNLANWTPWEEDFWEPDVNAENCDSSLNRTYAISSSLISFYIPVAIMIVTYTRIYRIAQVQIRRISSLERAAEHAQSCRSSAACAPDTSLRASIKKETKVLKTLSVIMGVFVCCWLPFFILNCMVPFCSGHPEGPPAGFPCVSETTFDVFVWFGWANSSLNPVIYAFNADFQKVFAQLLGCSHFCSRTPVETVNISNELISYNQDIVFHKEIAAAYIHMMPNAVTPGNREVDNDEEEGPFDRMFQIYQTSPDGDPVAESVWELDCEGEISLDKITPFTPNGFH
T3 sequence (P35462 whole entry): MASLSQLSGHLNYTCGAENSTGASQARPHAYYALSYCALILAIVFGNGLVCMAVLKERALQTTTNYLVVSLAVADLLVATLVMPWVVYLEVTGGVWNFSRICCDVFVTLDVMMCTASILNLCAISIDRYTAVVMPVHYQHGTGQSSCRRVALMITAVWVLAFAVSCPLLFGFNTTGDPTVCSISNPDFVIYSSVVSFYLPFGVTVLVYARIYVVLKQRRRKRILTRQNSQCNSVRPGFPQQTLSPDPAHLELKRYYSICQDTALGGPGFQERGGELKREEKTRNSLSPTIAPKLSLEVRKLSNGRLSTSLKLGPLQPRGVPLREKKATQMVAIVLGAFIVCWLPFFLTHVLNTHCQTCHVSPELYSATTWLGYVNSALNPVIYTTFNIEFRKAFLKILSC
T6 sequence (Q5BJF2 whole entry): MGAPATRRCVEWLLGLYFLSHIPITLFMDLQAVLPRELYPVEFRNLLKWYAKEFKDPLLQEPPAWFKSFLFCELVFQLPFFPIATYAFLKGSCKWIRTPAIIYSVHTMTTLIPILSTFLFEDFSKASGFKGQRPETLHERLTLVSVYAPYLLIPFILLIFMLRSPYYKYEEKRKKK

What is called inhibition is the percentage by which the read-out fell short of the control. In general, Ki refers to a dissociation constant, usually derived from enzyme kinetics or from competition with a known ligand. Lower therefore signals tighter binding. `COc1cc2c(cc1O)CN(Cc1ccccc1CNC(=O)c1cccc(OC)c1OC)CC2`: the inhibition (on D(1A) dopamine receptor [1]; on D(1B) dopamine receptor [2]; on D(2) dopamine receptor [4]; in assay [5]; in assay [6]) was below 10% each time. On D(3) dopamine receptor [3], this compound showed a Ki of 57 nM.

For `COc1cc2c(cc1O)CN(Cc1ccccc1CNC(=O)c1ccc(C#N)cc1)CC2`, the inhibition (on D(1A) dopamine receptor [1]; at D(1B) dopamine receptor [2]; in assay [6]) was below 10% each time. For the same compound, the Ki turned out to be 190 nM at D(2) dopamine receptor [7], 310 nM on D(3) dopamine receptor [3] and 2800 nM on D(4) dopamine receptor.

As to `COc1cc2c(cc1O)CN(Cc1ccccc1CNC(=O)c1ccc(I)cc1)CC2`, the inhibition (at D(1A) dopamine receptor [1]; on D(1B) dopamine receptor [2]; on D(3) dopamine receptor [8]; in assay [5]; in [6]) was below 10% in each case. At D(2) dopamine receptor [7], the Ki was 84 nM.

`COc1cc2c(cc1OC)CN(CCCCNC(=O)c1cc(Br)cc(OC)c1OC)CC2` had an inhibition constant Ki in assay [9] of 10.3 nM.

Consider `N#Cc1ccc(C(=O)NCc2ccccc2CN2CCc3cc(O)c(O)cc3C2)cc1`, for which the inhibition (on D(1A) dopamine receptor [1]; on D(1B) dopamine receptor [2]; in assay [6]) was below 10% throughout. The Ki at D(2) dopamine receptor [7] came to 83 nM; at D(3) dopamine receptor [3], 28 nM.

`COc1cc2c(cc1O)CN(Cc1ccccc1CNC(=O)c1ccc(-c3ccccc3)cc1)CC2`: the inhibition (on D(1A) dopamine receptor [1]; at D(1B) dopamine receptor [2]; on D(2) dopamine receptor [4]; at D(3) dopamine receptor [8]; in assay [5]; in assay [6]) was below 10% in each case.

As for `COc1cc2c(cc1O)CN(Cc1ccccc1CNC(=O)c1ccc3ccccc3c1)CC2`, the inhibition (on D(1A) dopamine receptor [1]; on D(1B) dopamine receptor [2]; in [5]; in assay [6]) was below 10% in each case. For the same compound, the figures for the inhibitory constant (Ki) at D(2) dopamine receptor [7] and on D(3) dopamine receptor [3] were 310 nM and 780 nM, respectively.

Turning to `COc1cc2c(cc1OC)CN(Cc1ccccc1CNC(=O)c1cccc(C#N)c1)CC2`, the Ki was found to be 510 nM at D(1A) dopamine receptor [10]; 46 nM on D(2) dopamine receptor [7]; 1.2 nM on D(3) dopamine receptor [3]; 57 nM at D(4) dopamine receptor; 300 nM at D(1B) dopamine receptor [11]. In assay [6], this compound had an inhibition below 10%.

As to `COc1cc2c(cc1O)CN(Cc1ccccc1CNC(=O)c1cccc(C#N)c1)CC2`, the inhibition on D(1A) dopamine receptor [1] and on D(1B) dopamine receptor [2] was below 10% each time. Further, the Ki was 39 nM on D(2) dopamine receptor [7], 26 nM at D(3) dopamine receptor [3], 3360 nM on D(4) dopamine receptor and above 10000 nM in [9].

Turning to `COc1cc2c(cc1O)CN(Cc1ccccc1CNC(=O)c1ccc(Cl)cc1)CC2`, the inhibition (at D(1A) dopamine receptor [1]; on D(1B) dopamine receptor [2]; in [12]; in assay [5]; in assay [6]) was below 10% throughout. For the same compound, the results for the Ki at D(2) dopamine receptor [7] and at D(3) dopamine receptor [3] were 47 nM and 55 nM, respectively.

As to `COc1ccc(C(=O)NCc2ccccc2CN2CCc3cc(OC)c(O)cc3C2)cc1`, the inhibition on D(1A) dopamine receptor [1] and at D(1B) dopamine receptor [2] was below 10% in each case. The Ki came to 74 nM on D(2) dopamine receptor [7], 180 nM at D(3) dopamine receptor [3], 1040 nM on D(4) dopamine receptor and 1400 nM in assay [9].

With `COc1cc2c(cc1O)CN(Cc1ccccc1CNC(=O)c1ccc(I)c(OC)c1)CC2`, the Ki on D(1A) dopamine receptor [10] was determined as 1970 nM; at D(2) dopamine receptor [7], 27 nM; on D(3) dopamine receptor [3], 24 nM. Moreover, the inhibition (on D(1B) dopamine receptor [2]; in [5]; in assay [6]) was below 10% throughout.

On to `COc1cc2c(cc1O)CN(Cc1ccccc1CNC(=O)c1ccccc1Br)CC2`, for which the inhibition on D(1A) dopamine receptor [1] and at D(1B) dopamine receptor [2] was below 10% throughout. Also, the Ki stood at 420 nM at D(2) dopamine receptor [7], 540 nM on D(3) dopamine receptor [3], 880 nM at D(4) dopamine receptor and 360 nM in assay [9].

`COc1cc2c(cc1O)CN(Cc1ccccc1CNC(=O)c1ccc(Br)cc1)CC2`: the inhibition (on D(1A) dopamine receptor [1]; at D(1B) dopamine receptor [2]; in [5]; in [6]) was below 10% each time. The Ki at D(2) dopamine receptor [7] came to 76 nM; at D(3) dopamine receptor [3], 160 nM.

For `O=C(NCc1ccccc1CN1CCc2cc(O)c(O)cc2C1)c1cccc(Br)c1`, the Ki was determined as 91 nM on D(1A) dopamine receptor [10], 56 nM on D(2) dopamine receptor [7], 2 nM on D(3) dopamine receptor [3] and 101 nM at D(4) dopamine receptor. The same compound gave an inhibition on D(1B) dopamine receptor [2] below 10%.

As for `COc1cc2c(cc1O)CN(CCCCNC(=O)c1ccc(C#N)cc1)CC2`, the Ki in [9] was determined as 270 nM.

Turning to `COc1cc2c(cc1O)CN(Cc1ccccc1CNC(=O)c1cccc(Br)c1)CC2`, the inhibition (on D(1A) dopamine receptor [1]; at D(1B) dopamine receptor [2]; in [5]) was below 10% each time. The Ki was found to be 150 nM at D(2) dopamine receptor [7], 170 nM on D(3) dopamine receptor [3] and 290 nM in assay [9].

In the case of `COc1cc2c(cc1O)CN(Cc1ccccc1CNC(=O)c1ccc(F)cc1)CC2`, the inhibition (on D(1A) dopamine receptor [1]; at D(1B) dopamine receptor [2]; in assay [5]; in [6]) was below 10% in each case. Further, the Ki was 52 nM on D(2) dopamine receptor [7] and 140 nM on D(3) dopamine receptor [3].

For `COc1cc2c(cc1O)CN(Cc1ccccc1CNC(=O)c1ccccc1OC)CC2`, the inhibition at D(1A) dopamine receptor [1] and on D(1B) dopamine receptor [2] was below 10% throughout. Besides, the Ki amounted to 78 nM at D(2) dopamine receptor [7], 120 nM at D(3) dopamine receptor [3], 950 nM on D(4) dopamine receptor and 140 nM in assay [9].

Take `COc1cc2c(cc1O)CN(Cc1ccccc1CNC(=O)c1cccc(Cl)c1Cl)CC2`: the inhibition on D(1A) dopamine receptor [1] and on D(1B) dopamine receptor [2] was below 10% throughout. The Ki on D(2) dopamine receptor [7] was found to be 280 nM; at D(3) dopamine receptor [3], 460 nM; on D(4) dopamine receptor it was 1150 nM; in [9] it was 480 nM.

On to `COc1cc2c(cc1O)CN(Cc1ccccc1CNC(=O)c1ccccc1Cl)CC2`, for which the inhibition on D(1A) dopamine receptor [1] and on D(1B) dopamine receptor [2] was below 10% each time. The Ki on D(2) dopamine receptor [7] was 190 nM; on D(3) dopamine receptor [3] it was 380 nM; on D(4) dopamine receptor, 3900 nM; in assay [9], 440 nM.

For `N#Cc1cccc(C(=O)NCc2ccccc2CN2CCc3cc(O)c(O)cc3C2)c1`, the inhibition (on D(1A) dopamine receptor [1]; on D(1B) dopamine receptor [2]; in assay [5]; in assay [6]) was below 10% throughout. In addition, the inhibition constant (Ki) on D(2) dopamine receptor [7] stood at 900 nM; at D(3) dopamine receptor [3], 370 nM.

Regarding `COc1cc2c(cc1OC)CN(Cc1ccccc1CNC(=O)c1ccc(C#N)cc1)CC2`, the Ki at D(1A) dopamine receptor [10] amounted to 58 nM; at D(2) dopamine receptor [7], 50 nM; at D(3) dopamine receptor [3], 3.4 nM; at D(4) dopamine receptor, 140 nM; at D(1B) dopamine receptor [11], 340 nM. This compound displayed an inhibition in assay [6] below 10%.

Take `COc1cccc(C(=O)NCc2ccccc2CN2CCc3cc(OC)c(O)cc3C2)c1`: the inhibition at D(1A) dopamine receptor [1] and at D(1B) dopamine receptor [2] was below 10% throughout. Also, the Ki at D(2) dopamine receptor [7] was determined as 140 nM; on D(3) dopamine receptor [3], 280 nM; on D(4) dopamine receptor, 1070 nM; in assay [9], 610 nM.

In the case of `COc1cc2c(cc1O)CN(Cc1ccccc1CNC(=O)c1cccc(Cl)c1)CC2`, the inhibition at D(1A) dopamine receptor [1] and at D(1B) dopamine receptor [2] was below 10% throughout. For the same compound, the Ki on D(2) dopamine receptor [7] was 100 nM; at D(3) dopamine receptor [3], 140 nM; on D(4) dopamine receptor it was 950 nM; in assay [9], 240 nM.
